Test results: PMC5962930 (ACS Chemical Biology, 2018)

How the values were obtained:
apALNR = target: T1, apALNR (Aplysia californica, UniProt A0ABM0K1K5); type: cell-based
T1 sequence (A0ABM0K1K5 1-578): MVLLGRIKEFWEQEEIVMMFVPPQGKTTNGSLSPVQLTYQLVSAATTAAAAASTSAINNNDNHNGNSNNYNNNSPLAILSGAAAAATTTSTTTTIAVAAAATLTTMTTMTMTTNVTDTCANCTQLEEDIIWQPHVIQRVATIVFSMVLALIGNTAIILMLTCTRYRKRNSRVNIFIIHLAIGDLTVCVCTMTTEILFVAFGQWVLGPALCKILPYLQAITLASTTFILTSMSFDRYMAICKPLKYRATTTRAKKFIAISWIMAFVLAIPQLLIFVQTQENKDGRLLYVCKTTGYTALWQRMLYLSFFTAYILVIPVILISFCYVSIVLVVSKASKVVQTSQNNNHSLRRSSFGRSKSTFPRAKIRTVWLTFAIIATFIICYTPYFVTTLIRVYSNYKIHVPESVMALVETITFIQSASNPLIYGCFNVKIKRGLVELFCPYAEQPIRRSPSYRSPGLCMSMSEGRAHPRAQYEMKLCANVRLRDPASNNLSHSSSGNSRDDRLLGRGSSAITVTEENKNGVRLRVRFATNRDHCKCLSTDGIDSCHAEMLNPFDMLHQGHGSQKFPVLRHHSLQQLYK

Aplysia feeding network = experiment: Feeding network; type: cell-based; conditions: intact buccal and cerebral ganglia; peptide perfusion vs control
Summary of the method: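 Intact buccal plus cerebral ganglia were recorded intra- and extracellularly during peptide perfusion. A peptide scored active when perfusion gave statistically higher circuit activity than control without peptide. Means were compared by repeated-measures one-way ANOVA, assuming sphericity, with Bonferroni post test.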

H-SYADSKDEESNAALSDFAED-OH
EC50 (apALNR): > 50 µM
feeding network (electrophys.) (Aplysia feeding network): not active
